Columns and labels:
[1] = target: T1, Amine oxidase [flavin-containing] B (Homo sapiens, UniProt P27338); test: Inhibition of human recombinant MAO-B expressed in baculovirus infected insect cells assessed as hydrogen peroxide production using p-tyramine as substrate incubated for 30 mins prior to substrate addition measured for 45 mins by Amplex Red monoamine oxidase assay
T1 sequence (P27338 whole entry): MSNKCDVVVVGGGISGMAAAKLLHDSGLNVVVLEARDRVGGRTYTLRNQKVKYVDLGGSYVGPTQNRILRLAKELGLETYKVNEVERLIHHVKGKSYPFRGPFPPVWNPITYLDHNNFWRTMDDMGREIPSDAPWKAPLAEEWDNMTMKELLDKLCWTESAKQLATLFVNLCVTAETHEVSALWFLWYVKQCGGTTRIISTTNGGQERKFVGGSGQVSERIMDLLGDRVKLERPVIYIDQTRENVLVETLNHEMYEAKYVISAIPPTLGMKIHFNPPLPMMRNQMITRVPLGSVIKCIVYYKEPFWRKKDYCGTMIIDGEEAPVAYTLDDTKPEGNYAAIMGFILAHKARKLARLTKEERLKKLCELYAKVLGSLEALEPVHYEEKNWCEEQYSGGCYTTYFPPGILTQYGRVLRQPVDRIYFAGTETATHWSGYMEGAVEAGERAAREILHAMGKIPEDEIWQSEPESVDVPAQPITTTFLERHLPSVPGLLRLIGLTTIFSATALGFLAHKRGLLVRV
Summary of the method: (§1)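 Human recombinant enzyme in 50 mM sodium phosphate pH 7.4. Test compound in DMSO preincubated with enzyme for 30 min at room temperature. Reaction started with p-tyramine (final 150 µM) plus Amplex Red/HRP and kept in the dark. Resorufin fluorescence (ex 544, em 590 nm) read over 45 min. IC50 values from three experiments.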

[2] = species: Homo sapiens; test: Selectivity ratio of IC50 for human recombinant MAO-A to IC50 for human recombinant MAO-B
Summary of the method: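 Ratio calculated as IC50 (MAO-A) divided by IC50 (MAO-B), from Amplex Red assays with p-tyramine on human recombinant enzymes.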

[3] = target: T2, Amine oxidase [flavin-containing] A (Homo sapiens, UniProt P21397); test: Inhibition of human recombinant MAO-A expressed in baculovirus infected insect cells assessed as hydrogen peroxide production using p-tyramine as substrate incubated for 30 mins prior to substrate addition measured for 45 mins by Amplex Red monoamine oxidase assay; summary of the method: as §1
T2 sequence (P21397 whole entry): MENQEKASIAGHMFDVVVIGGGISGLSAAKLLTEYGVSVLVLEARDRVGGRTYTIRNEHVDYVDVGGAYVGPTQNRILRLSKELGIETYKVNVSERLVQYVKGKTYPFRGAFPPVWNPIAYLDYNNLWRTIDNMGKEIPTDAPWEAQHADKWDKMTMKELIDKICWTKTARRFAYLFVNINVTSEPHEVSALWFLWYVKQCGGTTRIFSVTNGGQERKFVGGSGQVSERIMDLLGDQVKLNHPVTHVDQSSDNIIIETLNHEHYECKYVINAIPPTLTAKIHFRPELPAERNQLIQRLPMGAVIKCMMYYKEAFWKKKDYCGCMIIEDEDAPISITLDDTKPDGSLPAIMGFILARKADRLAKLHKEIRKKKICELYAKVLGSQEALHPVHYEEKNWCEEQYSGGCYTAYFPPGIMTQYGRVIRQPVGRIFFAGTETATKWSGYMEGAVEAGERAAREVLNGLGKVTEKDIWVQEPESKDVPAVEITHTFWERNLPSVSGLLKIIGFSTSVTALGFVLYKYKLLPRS

[4] = target: T1, Amine oxidase [flavin-containing] B; test: Reversible inhibition of human MAO-B using p-tyramine as substrate at IC80 incubated for 1 hr prior to increasing substrate concentration measured for 5 hrs by fluorescence analysis
Summary of the method: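 Human MAO-B preincubated 1 h with inhibitor at about its IC80. Reaction started with p-tyramine (10 µM). After 22 min, substrate raised to a final 1 mM. Recovery of activity followed by fluorescence over 5 h.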

[5] = Lipophilicity, log D of the compound at pH 7.4 by HPLC analysis; assay type: physicochemical; conditions: buffer
Summary of the method: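 Retention-based HPLC on a C18 column at 40 °C and 0.8 mL/min. Linear gradient with 10 mM ammonium acetate. UV read at 254 nm. Atenolol, metoprolol, diltiazem, labetalol and triphenylene used as references. Compounds injected from DMSO solutions (0.5 mg/mL) in duplicate.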

| SMILES | IC50 [1] | Ratio IC50 [2] | IC50 [3] | inhibition (INH) [4] | logD [5] |
| --- | --- | --- | --- | --- | --- |
| C#CCNCCOc1ccc2ccc(=O)oc2c1 | 852 nM | 12 | 10000 nM | – | – |
| C#CCCCOc1cccc2cc(C(=O)OC)c(=O)oc12 | > 10000 nM | – | > 10000 nM | – | – |
| C#CCCCOc1ccc2cc(C(=O)O)c(=O)oc2c1 | > 10000 nM | – | > 10000 nM | – | – |
| C#CCCCCOc1ccc2cc(-c3ccc(OC)cc3)c(=O)oc2c1 | 2.96 nM | > 3400 | > 10000 nM | Active | 4.3 |
| CC(=O)Nc1cc2ccc(OCc3cccc(Cl)c3)cc2oc1=O | 13.5 nM | 5 | 62.7 nM | – | – |
| C#CCCCCOc1ccc2c(c1)NC(=O)CC2 | 52.6 nM | > 190 | > 10000 nM | – | 1.6 |
| C#CCCCCOc1ccc2cc(C(=O)c3ccc(OC)cc3)c(=O)oc2c1 | 67.1 nM | > 150 | > 10000 nM | – | 3.5 |
| COC(=O)c1cc2ccc(OCc3cccc(F)c3)cc2oc1=O | 0.588 nM | 130 | 77.2 nM | – | 3.2 |
| C#CCCCOc1ccc2cc(C(=O)N3CCN(C(=O)OC(C)(C)C)CC3)c(=O)oc2c1 | 10000 nM | – | > 10000 nM | – | – |
| C#CCNCCOc1ccc2cc(C(=O)OC)c(=O)oc2c1 | 377 nM | 7 | 2680 nM | – | 0.5 |
| CCCCCCOc1ccc2cc(C(=O)OC)c(=O)oc2c1 | 0.875 nM | 75 | 66.1 nM | – | 4.2 |
| C#CCCCOc1ccc2cc(NC(C)=O)c(=O)oc2c1 | 43.6 nM | 21 | 930 nM | – | – |
| COC(=O)c1cc2ccc(OC/C=C(\C)CCC=C(C)C)cc2oc1=O | 78.9 nM | 130 | 10000 nM | – | – |
| C#CCOc1ccc2cc(C(=O)OC)c(=O)oc2c1 | 1790 nM | 1 | 1570 nM | – | – |
| C#CCCCCOc1ccc2oc(=O)c(C(=O)OC)cc2c1 | 123 nM | > 81 | > 10000 nM | – | – |

Continued, values first:

| IC50 [1] | Ratio IC50 [2] | IC50 [3] | inhibition (INH) [4] | logD [5] | SMILES |
| --- | --- | --- | --- | --- | --- |
| 82.4 nM | 12 | 953 nM | – | – | C#CCCCOc1ccc2cc(C(=O)OC)c(=O)oc2c1 |
| 91.8 nM | 38 | 3520 nM | – | – | C#CCCCOc1ccc2ccc(=O)oc2c1 |
| 41.7 nM | 2 | 66.8 nM | – | – | C#CCCCCOc1ccc2cc(NC(C)=O)c(=O)oc2c1 |
| 1.41 nM | 7 | 9.64 nM | Active | 2.5 | C#CCCCCOc1ccc2cc(C(=O)OC)c(=O)oc2c1 |
| – | – | – | Active | – | C[C@H](NCc1ccc(OCc2cccc(F)c2)cc1)C(N)=O [SAFINAMIDE] |
| > 10000 nM | – | > 10000 nM | – | – | C#CCCCOc1ccc2cc(C(=O)Nc3ccc(F)cc3)c(=O)oc2c1 |
| 258 nM | 3 | 818 nM | – | – | C#CCCOc1ccc2cc(C(=O)OC)c(=O)oc2c1 |
| 1440 nM | > 7 | > 10000 nM | – | – | C#CCCCOc1ccc2oc(=O)c(C(=O)OC)cc2c1 |
| 0.77 nM | 78 | 59.9 nM | – | – | C#CCCCCOc1ccc2c(C)cc(=O)oc2c1 |
| 120 nM | > 83 | > 10000 nM | – | – | COC(=O)c1cc2cc(OCCc3ccc(Cl)cc3)ccc2oc1=O |
| 325 nM | > 31 | > 10000 nM | – | – | COC(=O)c1cc2cc(OC/C=C(\C)CCC=C(C)C)ccc2oc1=O |
| 1.41 nM | 53 | 74.8 nM | – | 3.9 | COC(=O)c1cc2ccc(OCCc3ccc(Cl)cc3)cc2oc1=O |
| > 10000 nM | – | > 10000 nM | – | – | C#CCCCCOc1ccc2oc(=O)c(C(=O)c3ccc(OC)cc3)cc2c1 |
| 24.7 nM | > 400 | > 10000 nM | – | 2.4 | C#CCCCCOc1ccc2oc(=O)c(NC(C)=O)cc2c1 |
| 31.5 nM | > 320 | > 10000 nM | – | – | COC(=O)c1cc2cc(OCc3cccc(Cl)c3)ccc2oc1=O |
| 535 nM | > 19 | > 10000 nM | – | 3.1 | C#CCCCOc1ccc2cc(C(=O)c3ccc(OC)cc3)c(=O)oc2c1 |
| 2.62 nM | 140 | 367 nM | – | – | C#CCCCCOc1ccc2ccc(=O)oc2c1 |
| 18.2 nM | 30 | 553 nM | – | – | C#CCCCOc1ccc2c(C)cc(=O)oc2c1 |

— ChEMBL document CHEMBL3120072, “Alkynyl-coumarinyl ethers as MAO-B inhibitors” (Bioorg Med Chem, 2014)
